Results of several laboratories.
Compare with care: the assays were run in different laboratories.
ABL1 M351T phosphorylated: Tyrosine-protein kinase ABL1, phosphorylated (ABL1, Homo sapiens, UniProt P00519, M351T)
ABL1: Tyrosine-protein kinase ABL1 (ABL1, Homo sapiens, UniProt P00519)
ABL1 H396P: Tyrosine-protein kinase ABL1 (ABL1, Homo sapiens, UniProt P00519, H396P)
ABL1 Q252H phosphorylated: Tyrosine-protein kinase ABL1, phosphorylated (ABL1, Homo sapiens, UniProt P00519, Q252H)
ABL1 E255K: Tyrosine-protein kinase ABL1 (ABL1, Homo sapiens, UniProt P00519, E255K)
ABL1 F317I phosphorylated: Tyrosine-protein kinase ABL1, phosphorylated (ABL1, Homo sapiens, UniProt P00519, F317I)
ABL1 T315I phosphorylated: Tyrosine-protein kinase ABL1, phosphorylated (ABL1, Homo sapiens, UniProt P00519, T315I)

SMILES	target	assay	conditions	quantity	value
CN(c1ccnc(CNc2nc(Nc3ccc4c(c3)CC(=O)N4)ncc2C(F)(F)F)n1)S(C)(=O)=O	ABL1 M351T phosphorylated	cell-free assay, competition with immobilised ligand	1 µM	remaining binding	62%
COc1cc2nccc(Oc3ccc(NC(=O)Nc4ccc(F)cc4F)c(F)c3)c2cc1OC	ABL1	thermal stability, DSF	10 µM	ΔTm	> 10 °C
Cc1ccc(C(=O)NCc2ccsc2)cc1C#Cc1cn(C(C)C)c2ncnc(N)c12	Tyrosine-protein kinase ABL1 (ABL1, Homo sapiens, UniProt P00519, T315I)	enzyme activity, inhibitor	1 µM	activity vs control	6%
Cc1cnc(NC2CCOCC2)nc1-n1cnc(C(=O)NC(CN)c2cc(F)cc(Cl)c2)c1 (stereo not drawn)	ABL1 H396P	enzyme activity, inhibitor, radiometric	1 µM	remaining activity	108%
Cc1nccc(COC(=O)N2C[C@@H]3[C@@H](CNC(=O)c4ccc5[nH]nnc5c4)[C@@H]3C2)n1	ABL1 Q252H phosphorylated	cell-free assay, competition with immobilised ligand	1 µM	remaining binding	93%
CCCOc1ccc(OC)c(F)c1C(=O)c1ccc(C(=O)N[C@@H]2CNC[C@H]2NC(=O)c2ccc3[nH]ncc3c2)cc1	ABL1 H396P	enzyme activity, inhibitor	10 µM	remaining activity	107%
Nc1cnc(N2CCc3cc(S(=O)(=O)Nc4c(F)cc(Cl)cc4F)cc(N4CCCC4=O)c32)nc1	ABL1 Q252H phosphorylated	cell-free assay, competition with immobilised ligand	1 µM	remaining binding	98%
COc1ccc(COc2ccc(Cc3cnc(N)nc3N)cc2OC)cc1	ABL1	cell-free assay	0.5 µM	remaining signal	102%
O=C(c1ccc(Nc2nccc(-c3cc4ccccc4s3)n2)cc1)N1CCC(N2CCCC2)CC1	Tyrosine-protein kinase ABL1, non-phosphorylated (ABL1, Homo sapiens, UniProt P00519, Q252H)	binding, competition with immobilised ligand	1 µM	remaining binding	9.8%
COc1cc(-c2cc(-c3ccc(N4CCNCC4)cc3)cnc2N)cc(OC)c1OC	ABL1 E255K	enzyme activity, inhibitor	0.1 µM	inhibition	74%
Cc1nc(Cc2cccc(C(F)(F)F)c2)sc1-c1ccc(C(N)=O)nc1	ABL1 F317I phosphorylated	binding	1 µM	remaining binding	83%
C=CC(=O)N1CCC(C(=O)NCC(=O)N2CCN(c3nc(-c4cnc(N)nc4C(F)F)nc(N4CCOCC4)n3)CC2)CC1	Tyrosine-protein kinase ABL1, phosphorylated (ABL1, Homo sapiens, UniProt P00519, F317L)	binding, competition with immobilised ligand	1 µM	remaining binding	100%
COc1cc(/C=C/C(=O)CC(=O)/C=C/c2ccc(O)c(OC)c2)ccc1O	ABL1	enzyme activity, inhibitor	1 µM	activity vs control	82%
CO[C@@H](C)c1c(Nc2ccc([C@H](N(C)C(=O)C3CCS(=O)(=O)CC3)C(F)(F)F)cc2)cnc2cc(Cl)nn12	ABL1 F317I phosphorylated	binding	1 µM	remaining binding	100%
Cc1ccc(NC(=O)c2ccc(C)c(C(F)(F)F)c2)cc1C#Cc1nn(C2CCC(O)CC2)c2ncnc(N)c12 (stereo not drawn)	ABL1	cell-free assay	10 µM	remaining signal	-3%
O=C(NCCCN1CCOCC1)c1ccc(Nc2ncc(Cl)c(-c3ccc(Cl)s3)n2)cc1	ABL1 Q252H phosphorylated	binding, competition with immobilised ligand	1 µM	remaining binding	29%
N[C@@H]1CCN(c2nccc(-c3cnn4ncccc34)n2)C1	Tyrosine-protein kinase ABL1 (ABL1, Homo sapiens, UniProt P00519, F317L)	binding	1 µM	remaining binding	100%
C[C@@H](c1ccc(-n2cnc3c(N)ncnc32)cc1)N1CCc2nn(C)c(Cc3ccccc3)c2C1=O	Tyrosine-protein kinase ABL1, non-phosphorylated (ABL1, Homo sapiens, UniProt P00519, F317L)	binding, competition with immobilised ligand	0.1 µM	remaining binding	16%
Nc1ncc2c(n1)-c1c([nH]c3ccc(C#CC4CC4)cc13)CCCC2	Tyrosine-protein kinase ABL1, phosphorylated (ABL1, Homo sapiens, UniProt P00519, E255K)	binding, competition with immobilised ligand	1 µM	remaining binding	100%
CC(=O)c1c(NS(C)(=O)=O)c2cc(-c3ccc(Cl)cc3)c(-c3ccc(Cl)cc3Cl)nc2n(C)c1=O	ABL1 T315I phosphorylated	cell-free assay, competition with immobilised ligand	1 µM	remaining binding	93%
Cc1cc(NC(=O)c2cccc3cc(-c4cccc5[nH]nc(N)c45)ccc23)ccc1F	Tyrosine-protein kinase ABL1 (ABL1, Homo sapiens, UniProt P00519, Q252H)	enzyme activity, inhibitor	0.1 µM	activity vs control	88%
COc1cc2c(N3CCN(C(=O)Nc4ccc(OC(C)C)cc4)CC3)ncnc2cc1OCCCN1CCCCC1	ABL1	cell-free assay	0.5 µM	remaining signal	104%
COc1ccc2c(c1)O[C@H](c1ccc(OC)c(OC)c1)C[C@@H]2NC(=O)C1(c2ccc3c(c2)OC(F)(F)O3)CC1	ABL1 M351T phosphorylated	cell-free assay, competition with immobilised ligand	1 µM	remaining binding	88%
Nc1ncnc2occ(-c3ccc(NC(=O)Nc4cc(C(F)(F)F)ccc4F)cc3)c12	Tyrosine-protein kinase ABL1, non-phosphorylated (ABL1, Homo sapiens, UniProt P00519, T315I)	cell-free assay, inhibitor	20 µM	remaining signal	0%
CCOC(=O)c1c(C)[nH]c(/C=C2\C(=O)Nc3ccccc32)c1C	ABL1	cell-free assay	0.5 µM	remaining signal	95.4%
Cc1c(NC(=O)c2cc(C(N)=O)nc3cc(F)ccc23)c(C(F)(F)F)nn1Cc1ccc(C(C)(C)C)cc1	ABL1 T315I phosphorylated	cell-free assay, competition with immobilised ligand	1 µM	remaining binding	85%
COc1cc2ncnc(Nc3ccc(Oc4ccccc4)cc3C)c2cc1OC	ABL1 E255K	enzyme activity, inhibitor	1 µM	inhibition	5%
